One block for each compound: values may come before it.
Legend:
KCa3.1 channel = KCa3.1 channel (Homo sapiens, UniProt O15554); experiment: whole-cell patch clamp on A549-3R cells, 1-EBIO activated KCa3.1 current; format: cell-based
[1] = in vitro metabolism with mouse liver microsomes and NADPH, LC-MS/MS; format: in vitro ADME; settings: mouse liver microsomes, NADPH, 37 °C, 90 min
How it was run: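 The non-radioactive fluorinated reference compound was incubated with mouse liver microsomes and NADPH at 37 °C for 90 min. The reaction was stopped with CH3CN/CH3OH (1:1), cooled and centrifuged to remove protein. The supernatant was analysed by ESI LC-MS/MS (qToF). The metabolite was assigned from the accurate m/z of the [M + H]+ ion against the calculated exact mass.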

[2] = chemical stability under 18F-labelling conditions; format: physicochemical; settings: 10 min, DMF

Chain of KCa3.1 channel (O15554 whole entry): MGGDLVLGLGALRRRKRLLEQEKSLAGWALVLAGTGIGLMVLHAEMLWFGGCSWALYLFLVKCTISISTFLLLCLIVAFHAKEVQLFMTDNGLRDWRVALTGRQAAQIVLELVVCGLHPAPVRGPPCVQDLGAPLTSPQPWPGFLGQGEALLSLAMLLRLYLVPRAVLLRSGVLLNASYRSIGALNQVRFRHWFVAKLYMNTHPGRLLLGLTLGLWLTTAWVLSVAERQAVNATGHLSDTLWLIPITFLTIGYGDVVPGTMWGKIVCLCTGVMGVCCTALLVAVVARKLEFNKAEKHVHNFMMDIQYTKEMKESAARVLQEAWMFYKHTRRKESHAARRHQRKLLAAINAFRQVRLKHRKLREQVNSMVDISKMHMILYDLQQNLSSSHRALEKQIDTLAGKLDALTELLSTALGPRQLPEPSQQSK

effect on 1-EBIO activated KCa3.1 mediated current (KCa3.1 channel; 28 at 10 μM after 1-EBIO 50 μM, n = 5): reduced ionic current
main metabolite [1]: phenol 9
SMILES: NC(=O)C(c1ccccc1)(c1ccc(F)cc1)c1ccc(OCCF)cc1 (centres unmarked) [compound 28]

effect on 1-EBIO activated KCa3.1 mediated current (KCa3.1 channel; senicapoc 1 μM, applied consecutively after 28, n = 5): complete inhibition
Stability (TLC) ([2]; (NH4)2C2O4 (5 eq.), 90 °C): Stable
Stability (TLC) ([2]; (NH4)2C2O4 (5 eq.), 110 °C): Stable
Stability (TLC) ([2]; (NH4)2C2O4 (5 eq.), 130 °C): Stable
Stability (TLC) ([2]; K2CO3 (5 eq.), 90 °C): Partial decomposition
Stability (TLC) ([2]; K2CO3 (5 eq.), 110 °C): Partial decomposition
Stability (TLC) ([2]; K2CO3 (5 eq.), 130 °C): Complete decomposition
Stability (TLC) ([2]; TBAF (5 eq.), 90 °C): Complete decomposition
Stability (TLC) ([2]; TBAF (5 eq.), 110 °C): Complete decomposition
Stability (TLC) ([2]; TBAF (5 eq.), 130 °C): Complete decomposition
Stability (TLC) ([2]; no base, 130 °C): Stable
SMILES: NC(=O)C(c1ccccc1)(c1ccc(F)cc1)c1ccc(F)cc1 [senicapoc]

effect on current (current density) in patch clamp (KCa3.1 channel; 1-EBIO 50 μM, applied 2-5 min, n = 5): increased outward current
SMILES: CCn1c(=O)[nH]c2ccccc21 [1-EBIO, 1-ethyl-2-benzimidazolone]
